Source: PubChem
Shown are actives, neighbours in structure and some others; about 3.3% of the full set was active somewhere.
SIAE inh: blocks human sialic acid acetylesterase. Q9HAT2. SIAE FP-Rh probe binding, fluorescence polarization. inhibition, % at 9.66 µM. 370,000 tested, 0.69% active. AID 1053197;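 active = inhibition above a cutoff: mean of compounds within the control limits plus 3 SD of those, cut at about 17% in these data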
PRMT1 FP inh: inhibitors of human PRMT1; Q99873; recombinant PRMT1, activity-based probe fluorescence polarization; inhibition, % at 2.79 µM; 370,000 tested, 1.3% active; AID 652257;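 active = inhibition above about 21% made by adding two undisclosed values, limit read from the data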
mABHD4 FP: inhibits mouse alpha/beta hydrolase domain 4; Q8VD66; purified mABHD4, FP-Rh probe fluorescence polarization; inhibition, % at 8.92 µM; 370,000 tested, 0.54% active; AID 720543;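 active = inhibition exceeding the mean over every tested compound plus 3 SD, cut at about 30% in these data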
Target sequence (Q8VD66 whole entry, looked up, the tested form may be a part): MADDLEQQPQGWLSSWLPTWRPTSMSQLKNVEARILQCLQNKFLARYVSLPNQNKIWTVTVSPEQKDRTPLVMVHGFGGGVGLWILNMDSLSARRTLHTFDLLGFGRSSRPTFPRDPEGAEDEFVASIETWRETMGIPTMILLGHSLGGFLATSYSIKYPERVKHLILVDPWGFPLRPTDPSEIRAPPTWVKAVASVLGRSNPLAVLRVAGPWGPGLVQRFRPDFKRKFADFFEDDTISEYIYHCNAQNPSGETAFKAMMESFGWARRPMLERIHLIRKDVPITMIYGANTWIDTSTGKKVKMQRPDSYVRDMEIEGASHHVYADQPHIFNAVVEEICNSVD
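Test system: mABHD4 protein; Read-out basis: % inhibition; Incubation: 45 min + 60 min at 25 °C; Repeats: single replicate; Technique: fluorescence polarization with parallel and perpendicular emission, 525/598 nm; Compound: 8.92 µM, single dose; Benchmarks: full inhibition S159A mutant plus DMSO, zero as sample-well median.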
TCR CD3 inh: blocks the human TCR-CD3 interaction. 360,000 tested, 0.37% active. TAMRA-labeled TCR probe fluorescence, biochemical. inhibition, % at 9.4 µM. AID 651800; in the data active = inhibition above about 19%;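 also: recombinant mutant TCR 2C K166C tagged with TAMRA read by polarization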
rCAG binder: binds r(CAG) RNA repeats | inhibition, % at 3 µM | 370,000 tested, 1.3% active | r(CAG) RNA repeat, TO-PRO-1 dye displacement fluorescence;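 active = inhibition above the plate cutoff, the mean of all test compounds on that plate plus 3 SD, cut at about 35% in these data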;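 also: higher means more dye released from RNA so lower well fluorescence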
SIAE inh conf: human SIAE inhibition, confirmation; shares compounds with SIAE inh; SIAE FP-Rh activity-based probe, fluorescence polarization; inhibition, % at 9.66 µM; 2,300 tested, 13% active;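 active = mean inhibition of the replicates above the hit cutoff set in the primary screen, cut at about 17% in these data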;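 also: inhibitors lower polarization as more probe stays unbound to SIAE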
Large screens that a line does not name were inactive (follow-up assays come after a bar, where shown).

COc1ccccc1NC(=O)OCCN1CCCC12CCC(c1ccccc1)CC2 (stereo unspecified)	none (no result: TCR CD3 inh, rCAG binder)
Cc1ccc(Nc2nc(/N=C/NO)n[nH]2)cc1C	SIAE inh 26 | SIAE inh conf inactive
O=C1[C@@H]2CSCN2C(=O)CN1Cc1ccccc1F	SIAE inh 19 | SIAE inh conf inactive
O=C1c2ccccc2-c2ccc(P(=O)(O)O)cc21	none (no result: TCR CD3 inh, rCAG binder)
COc1ccc(/C=C2\CC3(OC(=O)c4ccc(F)cc4)CCCN2C3)cc1 (stereo unspecified)	none (no result: TCR CD3 inh)
COc1ccc(Nc2nc3ccccc3s2)cc1	none
CCOC(=O)N1CCN(S(=O)(=O)c2ccc(C)c(C(=O)NC3CCCCC3)c2)CC1	SIAE inh 19.4 | SIAE inh conf inactive
COc1ccccc1NC(=S)N/N=C/c1ccc(O)cc1	SIAE inh 19 | SIAE inh conf inactive
CCOC(=O)c1cn(CC(=O)Nc2cccc(F)c2)nn1	none
CN1/C(=C\C(=O)Nc2ccc(Br)cc2)C(C)(C)c2ccccc21	SIAE inh 26 | SIAE inh conf inactive
CNc1ncnc(Sc2nc(N)nc3nc[nH]c23)c1[N+](=O)[O-]	none
CN1[C@H](Cc2ccccc2)COc2cccc(N3CCCC3)c2S1(=O)=O	none (no result: TCR CD3 inh)
COc1cccc(Nc2nc3ccc(OC)cc3s2)c1	SIAE inh 19.7 | SIAE inh conf inactive
COc1cccc(CNC2CCC23CCC(C)CC3)c1 (stereo unspecified)	none (no result: TCR CD3 inh, rCAG binder)
CCOC(=O)[C@]12CCCC=C1N(Cc1ccc(Cl)cc1Cl)C(=O)[C@H](CC(=O)NCc1ccc(C)o1)C2	none
CCOc1ccc(-c2nc(CSCC(=O)NC3CCC3)c(C)o2)cc1	none (no result: TCR CD3 inh, rCAG binder)
COc1ccccc1CNC(=O)COC(=O)c1ccc(C)s1	SIAE inh 23.4 | SIAE inh conf inactive
CCOCN(C(=O)Cn1cnc2ccccc21)c1c(C)cccc1CC	SIAE inh 18.3 | SIAE inh conf inactive
COc1ccc(NC(=O)C2=NN(c3ccccc3)C(=O)CC2)cn1	none
COc1ccccc1NC(=S)N/N=C/c1cccc(C)c1	none
N#C[C@@H]1N[C@H](CO)[C@@H]1c1ccccc1	none (no result: TCR CD3 inh)
Cc1sc2nc(CN3CCOCC3)nc(N3CCOCC3)c2c1C	SIAE inh 21 | SIAE inh conf inactive
CN(Cc1ccccc1)S(=O)(=O)c1cccc(C(=O)OCc2cccc([N+](=O)[O-])c2)c1	none (no result: TCR CD3 inh)
CCOc1ccc(OCc2ccc(C(=O)O)o2)cc1	SIAE inh 39 | SIAE inh conf inactive
CC1=C(C(=O)Nc2cc(C(=O)N3CCN(c4ccc(Cl)cc4)CC3)ccc2C)SCCO1	SIAE inh 19.2 | SIAE inh conf inactive
Cc1nc2c3ccccc3nc(NNC(=O)CCC(=O)N3CCCC(C)C3)n2n1 (stereo unspecified)	SIAE inh 19.1 | SIAE inh conf inactive
Cc1ccc(NC(=S)N/N=C/c2c(C)[nH]c3ccccc23)cc1	SIAE inh 38 | SIAE inh conf 38
COc1ccc(NC(=O)c2coc(C)c2)cc1	SIAE inh 18.8 | SIAE inh conf inactive
O=C(CCNS(=O)(=O)c1ccc(F)c(F)c1)NCCN1CCOCC1	none
CCOc1ccc(N(C(C)C(=O)N2CCCCCC2)S(C)(=O)=O)cc1 (stereo unspecified)	SIAE inh 18 | SIAE inh conf inactive
Cc1ccc(C=Nc2ccccc2C(N)=O)o1	none
CCCCc1ccc(C2C3=C(CC(C)(C)CC3=O)NC3=C2C(=O)c2ccccc23)cc1 (stereo unspecified)	SIAE inh 19 | SIAE inh conf inactive
Cc1cccc(-c2nc(Nc3ccc(N4CCOCC4)cc3)c3ccccc3n2)c1	SIAE inh 30 | SIAE inh conf inactive
CCCC/C=C1/[C@@H](c2ccc(Cl)cc2)N(Cc2ccc3c(c2)OCO3)C2=N[C@@H](c3ccccc3)CC(=O)N21	none (no result: TCR CD3 inh)
Cc1cccc[n+]1C1C(c2ccc([N+](=O)[O-])cc2)C(C#N)=C(C(=C=[N-])C#N)NC1(O)C1CC1 (stereo unspecified)	SIAE inh 40 | SIAE inh conf inactive
C=CCNC(=S)Nc1ccc(C)c(S(=O)(=O)N2CCCCC2)c1	none
